High-throughput results deposited in PubChem BioAssay by several laboratories.
CSC inhib: cancer stem cell viability inhibitors, primary screen, luminescence; inhibition, % at 7.5 µM; 1.1% of 300,000 active; cancer stem cell-like cells viability; in the data active = inhibition above about 75%; tested in HMLE shEcad cells
T cruzi inh: inhibitors of intracellular T. cruzi growth, primary screen, luminescence, NIH3T3 host cells | inhibition, % (concentration not given with the values) | 1.4% of 300,000 active | T. cruzi beta-gal in NIH3T3, 90 h | AID 1885, 2009;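 active = mean inhibition across valid replicates above about 55%, limit read from the data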;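 note: signal also drops with host cell toxicity which is not excluded here; 0% = plate median of DMSO wells and 100% = zero luminescence signal; higher percent means less beta-gal luminescence so fewer parasites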
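compound dosing = single 50 nL compound addition per well in DMSO | material = NIH/3T3 host cells with β-galactosidase reporter T. cruzi | input = 5,000 host fibroblasts per well | timing = ≥90 h infection period, 3 h prior cell attachment | read-out basis = percent inhibition of parasite-derived β-gal signal | detection = GalScreen β-gal luminescence, detergent lysis, 60 min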
Calb FLC: C. albicans growth inhibition with fluconazole, primary screen, CaCi-2 strain, Alamar Blue fluorescence; C. albicans CaCi-2 (fluconazole-resistant clinical isolate) + fluconazole, 48 h; growth inhibition, % (test concentration not listed); 0.57% of 300,000 active; AID 1979, 2009;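 active = growth inhibition above about 58% in most replicates, limit read from the data, passing the limit was not always enough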;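 note: all wells also contain fluconazole at 8 µg/ml as a sub-toxic cotreatment; 0% = median of DMSO wells and 100% = median of geldanamycin control wells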
Beta apoptosis: inhibitors of cytokine-induced beta cell apoptosis, primary screen, luminescence | INS-1E cytokine-induced death, ATP luminescence, 48 h; percent of positive-control rescue, neutral wells zero | protection from apoptosis, % (test concentration not listed) | 0.8% of 300,000 active | AID 435005, 2010;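 active = Every replicate reaches about 75%, or at least half do and their mean reaches it too, limit read from the data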;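 note: 0% = cytokine-treated negative control wells and 100% = positive control rescue; higher means more ATP so stronger rescue from cytokine killing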
Mdm2-MdmX inh: inhibitors of human Mdm2-MdmX association, primary screen, cell-based, luminescence, split luciferase, SaOS-2, uHTS; SaOS-2 split-luciferase Mdm2/MdmX complementation; inhibition, % at 8 µM; Protein Mdm4 (Homo sapiens) + E3 ubiquitin-protein ligase Mdm2 (Homo sapiens), …; 3% of 330,000 active;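 active = inhibition of at least 50% at 8 µM in the primary screen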
Target sequence (O15151 whole entry, looked up): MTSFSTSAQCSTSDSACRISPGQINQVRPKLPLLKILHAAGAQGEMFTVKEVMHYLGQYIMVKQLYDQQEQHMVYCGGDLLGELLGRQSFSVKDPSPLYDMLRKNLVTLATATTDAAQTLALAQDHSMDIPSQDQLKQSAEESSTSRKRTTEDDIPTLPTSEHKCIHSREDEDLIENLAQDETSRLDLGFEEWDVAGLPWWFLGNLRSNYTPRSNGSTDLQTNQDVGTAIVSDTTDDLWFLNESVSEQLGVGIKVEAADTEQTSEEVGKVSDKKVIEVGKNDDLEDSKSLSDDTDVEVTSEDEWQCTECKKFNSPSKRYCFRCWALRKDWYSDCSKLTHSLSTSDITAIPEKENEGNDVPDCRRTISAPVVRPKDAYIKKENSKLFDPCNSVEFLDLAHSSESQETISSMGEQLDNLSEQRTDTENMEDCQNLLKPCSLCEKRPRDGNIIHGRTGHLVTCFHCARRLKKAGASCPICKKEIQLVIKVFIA
Target sequence (Q00987 whole entry, looked up): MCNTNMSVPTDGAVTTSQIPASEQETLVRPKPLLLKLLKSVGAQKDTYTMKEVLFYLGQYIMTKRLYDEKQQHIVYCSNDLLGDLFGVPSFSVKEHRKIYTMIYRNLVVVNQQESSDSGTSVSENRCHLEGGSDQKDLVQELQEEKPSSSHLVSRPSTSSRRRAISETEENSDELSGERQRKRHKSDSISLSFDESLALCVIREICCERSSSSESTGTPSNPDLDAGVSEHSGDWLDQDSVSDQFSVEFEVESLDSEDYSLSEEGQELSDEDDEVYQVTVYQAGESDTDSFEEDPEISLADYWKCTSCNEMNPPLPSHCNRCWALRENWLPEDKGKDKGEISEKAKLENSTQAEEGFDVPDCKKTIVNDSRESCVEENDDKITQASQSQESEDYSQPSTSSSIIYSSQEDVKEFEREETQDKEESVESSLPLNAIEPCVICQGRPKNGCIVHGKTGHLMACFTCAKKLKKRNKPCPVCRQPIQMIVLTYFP
SKKanGAS inh: S. pyogenes SKKanGAS growth inhibitors in kanamycin, primary screen, streptokinase expression inhibitor project, SKKanGAS strain, BacTiter-Glo luminescence; 1.3% of 300,000 active; 6 h; inhibition, % at 7.5 µM;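 active = mean replicate score, as percent of positive control median, at least 50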;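 note: strain carries kanamycin resistance gene driven by streptokinase promoter and grows in 40 µg/ml kanamycin; loss of luminescence reflects streptokinase promoter inhibition or plain growth inhibition; 0% = median of DMSO wells and 100% = positive control at its reference dose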
* hit, by the source's call; ? = inconclusive; / = no result shown. Shown are actives, neighbours in structure and some others; about 5.7% of the full set was active somewhere.

SMILES	CSC inhib	T cruzi inh	Calb FLC	Beta apoptosis	Mdm2-MdmX inh	SKKanGAS inh
C/C(=N\Nc1nc(C)cc(-c2ccccc2)n1)c1ccccc1	-12.9	19.4	5.8	82.0*	8.8	-5.4
CCCCCCCCNc1ncnc2ccccc12	42.8	25.9	76.4*	101.1*	14.5	-2.2
CN(C)c1ccc(/C=N/NC(=O)C2COc3ccccc3O2)o1 (configuration not stated)	-9.5	-4.2	2.7	-0.3	9.1	2.1
Cc1nn2c(COc3ccc(NC(=O)c4ccccc4)cc3)nnc2c2ccccc12	-0.7	-0.2	-28.3	10.5	20.7	94.0*
CCC1(c2ccccc2)NC(=S)N(c2ccc(C)cc2)N1 (configuration not stated)	/	-9.1	106.3*	-1.5	-20.7	7.5
C=CCn1c(P(=O)(O)c2ccccc2)nc2ccccc21	1.9	-9.7	24.7	-6.1	10.3	-2.9
CCOc1cc(/C=N/NC(=O)c2cccnc2)ccc1OCC(=O)N(C)C	11.4	-15.6	-8.8	2.6	5.5	0.6
COc1cc([N+](=O)[O-])cc(/C=N\NC(=O)C2COc3ccccc3O2)c1O (configuration not stated)	21.4	-6.1	7.0	16.8	38.3	104.0*
CN(C)S(=O)(=O)Oc1ccsc1C(=O)Nc1ccc(Cl)c(Cl)c1	23.7	6.3	17.3	-4.6	21.3	7.0
COc1cc(C(C(=O)NC2CCCC2)N(Cc2ccco2)C(=O)c2snc(C(N)=O)c2N)cc(OC)c1OC (configuration not stated)	-10.9	-5.1	22.9	-9.4	3.0	0.8
CCOC(=O)Nc1ccc2c(c1)N(C(=O)CN1CCN(C)CC1)c1ccccc1S2	1.8	71.2*	17.5	-8.1	12.4	-4.1
O=C(CN1CCN(c2ccc(O)cc2)CC1)NC(c1ccccc1)c1ccccc1	68.9	11.6	114.2*	5.4	8.0	5.5
Cc1onc(-c2c(F)cccc2Cl)c1C(=O)O/N=C(\N)c1ccc([N+](=O)[O-])o1	56.9	59.6*	20.1	28.0	10.8	-2.4
O=C(O)c1cccc(Cn2c(Cl)c(/C=N/NC(=O)c3ccco3)sc2=O)c1	-7.0	1.4	/	3.7	8.4	-1.0
O=C1CS/C(=N\C(=O)N2c3ccccc3Sc3ccccc32)N1	25.0	2.8	95.2*	-10.4	6.7	7.1
COc1ccc(-c2sc3cc(OC)c(OC)cc3c2C#CCO)cc1	/	/	/	/	31.7	/
O=C(NCC1CCCO1)/C(=C/c1cn(-c2ccccc2)nc1-c1cccnc1)NC(=O)c1ccccc1 (configuration not stated)	5.3	53.0	22.5	1.3	5.3	-5.1
COc1ccc(NC(=O)CS(=O)c2cccc(C(F)(F)F)c2)cc1 (configuration not stated)	-4.7	-6.9	16.9	3.3	6.9	0.2
Cc1ccc(NC(=O)CSc2nc(=O)n(CCCN(C)C)c3c2CCC3)c(C)c1	-7.1	10.4	-0.8	-2.4	12.8	-1.2
c1ccc(-c2csc(Nc3nc(N4CCOCC4)nc(N4CCOCC4)n3)n2)cc1	2.2	60.9*	0.8	-4.4	3.6	0.9
CCN(CC)CCCNc1nc2cc(OC)c(OC)cc2c2nc(-c3ccccc3)nn12	14.0	61.0*	?	52.5	41.5	5.2
CCOc1cccc2sc(N(CCN(C)C)C(=O)CCS(=O)(=O)c3ccccc3)nc12	-6.9	-4.4	15.0	-3.1	-26.2	0.6
O=C(Cn1c(-c2ccccc2)c[n+]2ccsc12)c1ccc([N+](=O)[O-])cc1	21.8	75.0*	-11.0	94.3*	-15.4	5.9
O=C(c1ccccc1F)N1CCN(c2ccc([N+](=O)[O-])c(NCc3cccnc3)c2)CC1	12.7	-2.1	-2.3	15.1	23.1	17.3
CCC(C(=O)N1CCC(N2CCCCC2)CC1)n1nc(C)c2sc3ccccc3c2c1=O (configuration not stated)	6.8	-19.1	3.5	0.9	21.9	52.6*
CC1CCCCC12NC(=O)N(CC(=O)N1CCN(S(=O)(=O)/C=C/c3ccccc3)CC1)C2=O (configuration not stated)	-18.7	/	/	5.2	-15.4	/
N/N=C/C(=N\Nc1ccc(Cl)cc1)C(=O)c1ccncc1	75.7*	19.3	-0.7	-1.7	-19.2	17.5
O=C(O)c1ccc(Cn2c(SCc3cc(=O)n4cc(Br)ccc4n3)nc3ccsc3c2=O)cc1	7.7	7.8	111.7*	0.7	-11.4	30.8
